Measured values: ChEMBL document CHEMBL1629660, “Pharmacodynamics of tigecycline against phenotypically diverse Staphylococcus aureus isolates in a murine thigh model” (Antimicrob Agents Chemother, 2009)
Values after ≈ are worked out from the molar mass of the structure shown.

Legend:
[1] = Tmax in neutropenic ICR mouse infected with Staphylococcus aureus ATCC 29213 at 25 mg/kg, sc by HPLC; format: ADME, organism-based; parameters: dose 25 mg/kg, route subcutaneous; conditions: in vivo
Outline: (§1)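 Neutropenic female ICR mice (cyclophosphamide 150 and 100 mg/kg ip, 4 days and 1 day before inoculation), both thighs inoculated im with ~10^7 CFU/ml of ATCC 29213. Single sc doses of 50, 25, 12.5 or 6.25 mg/kg. Cardiac blood taken from groups of six at 8–12 times over 0.5–24 h. Serum measured by HPLC (linear 0.05–5 µg/ml). Two-compartment fit by nonlinear least squares; AUC by trapezoidal rule.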

[2] = fAUC/MIC in hospital-acquired methicillin-resistant Staphylococcus aureus isolate 56-infected neutropenic ICR mouse at stasis dose; format: functional
Outline: (§2)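 Single-dose serum PK in infected neutropenic mice (sc 6.25–50 mg/kg; HPLC; two-compartment fit; AUC by trapezoidal rule; lower doses simulated). Free fraction from ultrafiltration of spiked mouse serum, in triplicate. Free exposures divided by modal MIC and plotted against 24-h log10 CFU change with a sigmoidal Emax model; EI50, EI80 and stasis values read from the fitted curves.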

Staphylococcus aureus [3] = assay: Antimicrobial activity against community acquired methicillin-resistant Staphylococcus aureus isolate 156 infected in immunocompetent ICR mouse assessed as reduction in bacterial load at […] after 24 hrs; format: functional
Outline: (§3)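 Non-neutropenic ICR mice (no cyclophosphamide). Each thigh inoculated im with 0.1 ml of ~10^8 CFU/ml. Tigecycline given sc once daily at 1.56, 3.13, 6.25 or 12.5 mg/kg starting 2 h post-infection, 3 mice/group. Thighs harvested at 24 h, homogenized, plated on blood agar; log10 CFU change vs 0-h controls.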

Staphylococcus aureus [4] = assay: Antimicrobial activity against community acquired methicillin-resistant Staphylococcus aureus isolate 156 infected in immunocompetent ICR mouse assessed as reduction in bacterial load at 12.5 […] after 24 hrs; format: functional; outline: as §3
[5] = fAUC/MIC in community acquired methicillin-resistant Staphylococcus aureus isolate 144-infected neutropenic ICR mouse at stasis dose; format: functional; outline: as §2
[6] = r2 for fAUC/MIC in community acquired methicillin-resistant Staphylococcus aureus isolate 147-infected neutropenic ICR mouse
[7] = fAUC/MIC in community acquired methicillin-resistant Staphylococcus aureus isolate 156 infected-immunocompetent ICR mouse at 1.56 […], sc QD; format: functional
Outline: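 Derived from neutropenic-mouse serum PK (HPLC, two-compartment fit) with ultrafiltration protein-binding correction, divided by modal MIC.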

[8] = r2 of fT>MIC in methicillin-sensitive Staphylococcus aureus ATCC 25923-infected neutropenic ICR mouse
[9] = fAUC/MIC in community acquired methicillin-resistant Staphylococcus aureus isolate 156-infected neutropenic ICR mouse at 80% effective exposure index; format: functional; outline: as §2
Staphylococcus aureus [10] = assay: Antimicrobial activity against methicillin-sensitive Staphylococcus aureus ATCC 29213 infected in neutropenic ICR mouse assessed as change in bacterial load after 24 hrs; format: functional
Outline: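 Neutropenic ICR mice had both thighs inoculated with ~10^7 CFU/ml; dosing began 2 h later. Groups of three received 1.56–400 mg/kg/day sc as single or divided doses, with saline-dosed controls. Thighs were homogenized and plated on blood agar at 24 h. Read-out was the log10 CFU/ml change relative to 0-h controls.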

[11] = Tmax in neutropenic ICR mouse infected with Staphylococcus aureus ATCC 29213 at 6.25 mg/kg, sc by HPLC; format: ADME, organism-based; parameters: dose 6.25 mg/kg, route subcutaneous; conditions: in vivo; outline: as §1
[12] = r2 of fCmax/MIC in hospital-acquired methicillin-resistant Staphylococcus aureus isolate 152-infected neutropenic ICR mouse
[13] = fAUC/MIC in community acquired methicillin-resistant Staphylococcus aureus isolate 156 infected-immunocompetent ICR mouse at […], sc QD; format: functional
[14] = fAUC/MIC in methicillin-sensitive Staphylococcus aureus ATCC 25923-infected neutropenic ICR mouse at 50% effective exposure index; format: functional
Staphylococcus aureus [15] = assay: Antimicrobial activity against Hospital-acquired methicillin-resistant Staphylococcus aureus isolate 56 by broth microdilution method; format: functional
Outline: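 Tigecycline MIC by CLSI broth microdilution, run in triplicate; modal MIC reported. Isolates stored at –80°C in double-strength skim milk and subcultured twice on Trypticase soy agar with 5% sheep blood before use.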

Acinetobacter baumannii = assay: Antimicrobial activity against carbapenem-intermediate,-resistant Acinetobacter baumannii assessed as decrease in bacterial count at 0.7 times of MIC after 24 hrs by time kill analysis; format: functional
[16] = Protein binding in methicillin-sensitive Staphylococcus aureus ATCC 29213-infected neutropenic ICR mouse serum at 50 mg/kg, sc by HPLC; format: ADME, organism-based; parameters: dose 50 mg/kg, route subcutaneous; conditions: read-out: PB (converted)
[17] = r2 for fT>MIC in community acquired methicillin-resistant Staphylococcus aureus isolate 147-infected neutropenic ICR mouse
[18] = fAUC/MIC in methicillin-sensitive Staphylococcus aureus ATCC 29213-infected neutropenic ICR mouse at 80% effective exposure index; format: functional
Outline: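 fT>MIC, fCmax/MIC and fAUC/MIC were built from the serum pharmacokinetics, protein binding, modal broth-microdilution MIC (triplicate, CLSI) and 24-h thigh CFU change. Each index was fit to a sigmoidal Emax model. EI50, EI80 and stasis exposures were taken from each isolate's curve.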

[19] = AUC (0 to 24 hrs) in neutropenic ICR mouse infected with Staphylococcus aureus ATCC 29213 at 25 mg/kg, sc by HPLC; format: ADME, organism-based; parameters: time < 24 hr, dose 25 mg/kg, route subcutaneous; conditions: plasma; outline: as §1
[20] = AUC in neutropenic ICR mouse infected with Staphylococcus aureus ATCC 29213 at 6.25 to 50 mg/kg, sc; format: ADME, organism-based; parameters: dose 6.25-50 mg/kg, route subcutaneous; conditions: plasma; outline: as §1
[21] = r2 of fCmax/MIC in community acquired methicillin-resistant Staphylococcus aureus isolate 147-infected neutropenic ICR mouse
Staphylococcus aureus [22] = assay: Antimicrobial activity against community acquired methicillin-resistant Staphylococcus aureus isolate 156 infected in immunocompetent ICR mouse assessed as reduction in bacterial load at […] after 24 hrs; format: functional; outline: as §3
[23] = r2 for fAUC/MIC in community acquired methicillin-resistant Staphylococcus aureus isolate 156-infected neutropenic ICR mouse
[24] = fAUC/MIC in hospital-acquired methicillin-resistant Staphylococcus aureus isolate 152-infected neutropenic ICR mouse at 50% effective exposure index; format: functional; outline: as §2
[25] = Protein binding in methicillin-sensitive Staphylococcus aureus ATCC 29213-infected neutropenic ICR mouse serum at 25 mg/kg, sc by HPLC; format: ADME, organism-based; parameters: dose 25 mg/kg, route subcutaneous; conditions: read-out: PB (converted)

CN(C)c1cc(NC(=O)CNC(C)(C)C)c(O)c2c1C[C@H]1C[C@H]3[C@H](N(C)C)C(O)=C(C(N)=O)C(=O)[C@@]3(O)C(O)=C1C2=O [TIGECYCLINE]
Tmax [1]: 31.8 min
fAUC/MIC [2]: 2.5
log10cfu (Staphylococcus aureus [3]): 1.8
log10cfu (Staphylococcus aureus [4]): 1.6
fAUC/MIC [5]: 2.6
r2 [6]: 0.966
fAUC/MIC [7]: 1.8
r2 [8]: 0.872%
fAUC/MIC [9]: 13
log10CFU/ml (Staphylococcus aureus [10]): 2.3
Tmax [11]: 4.8 min
r2 [12]: 0.953
fAUC/MIC [13]: 3.6
fAUC/MIC [14]: 5
MIC (Staphylococcus aureus [15]): 0.5 µg/mL (≈ 0.854 µM)
log10cfu (Acinetobacter baumannii): 2
fraction unbound [16]: 0.071
r2 [17]: 0.483%
fAUC/MIC [18]: 4.1
AUC(0-t) at 24 h [19]: 25200 ng·h/mL
AUC [20]: 1200 ng·h/mL
r2 [21]: 0.892
log10cfu (Staphylococcus aureus [22]): 1.9
r2 [23]: 0.97
fAUC/MIC [24]: 1.5
fraction unbound [25]: 0.075
